High-throughput results as filed in PubChem.
ABHD5-PLIN5 inh – blocks binding of human ABHD5 to perilipin-5 | Q00G26+Q8WTS1 | Split G. princeps luciferase complementation, luminescence, 4 h | 0.78% of 360,000 active | AID 602281 | inhibition, % at 4 µM;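 active means inhibition above the mean inhibition across every tested compound plus 3 SD, cut at about 22% in these data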;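 further: 0% = DMSO only wells and the 100% control is not disclosed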
NadD inh – NadD (S. aureus) enzyme inhibition; purified NadD enzyme, colorimetric absorbance read-out; inhibition, % at 20 µM; 0.78% of 360,000 active; in the data active means inhibition above about 26%
Rpn11 inh – inhibitors of human proteasome Rpn11; inhibition, % at 20 µM; human 26S proteasome, Ub4-pepOG fluorescence polarization; 20S core pre-blocked with epoxomicin; AID 588493; 0.59% of 360,000 active; O00487;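 active means inhibition at 20 µM, scaled to each plate's controls, above about 33%, limit read from the data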
Rin1 Abl inh – blocks binding of human Rin1 to Abl. inhibition, % at 7.35 µM. 0.4% of 360,000 active. AID 588664. TR-FRET Rin1/Abl binding, biochemical. P00519+Q13671; in the data active means inhibition above about 5%, passing the limit was not always enough
XiGFP reactiv – X-chromosome reactivation activator; XiGFP mouse fibroblasts, % GFP-positive cells imaging, 3 d; cells co-treated with 5-aza-dC sensitizer; scaled so ellipticine positive control = 100%; activation, % at 7.58 µM; 0.055% of 360,000 active; AID 743238;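 active means mean normalized replicate activation at least 10% and every replicate at or above 10%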;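 further: 0% = median of on-plate neutral control wells and 100% = ellipticine 6 µM median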
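System: 68-5-11 XiGFP fibroblast line; Timing: 3 days compound exposure; Compound dosing: one concentration, pinned; Benchmarks: positive control ellipticine, 6 µM final; Buffer or medium: DMEM containing 5-aza-dC.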
Rpn11 inh conf – Rpn11 inhibition confirmation, single concentration; shares compounds with Rpn11 inh; purified human 26S proteasome, Ub4-pepOG fluorescence polarization; proteasome pretreated with epoxomicin; inhibition, % at 20 µM; 29% of 1,900 active
MMP-2 inh – blocks human MMP-2, flagging nonselective RPN11 hits; shares compounds with Rpn11 inh; recombinant MMP-2, FRET peptide cleavage fluorescence; inhibition, % at 20 µM; 4% of 1,900 active; AID 602330;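 further: human MMP-2 activated beforehand with APMA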
Thrombin FP – counter-screen for RPN11 inhibitors: inhibition of bovine thrombin. shares compounds with Rpn11 inh. bovine thrombin cleavage of Ub4-pepOG, fluorescence polarization. inhibition, % at 20 µM. 13% of 1,900 active;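 active means mean inhibition at least 40% at 20 µM, or signal 3 deviations below plate average, so some actives read negative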;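 further: plate controls were thrombin with DMSO for no effect and buffer wells lacking thrombin for full effect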
An asterisk follows results filed as active; . = not tested or not shown; + = active, no number. In the library only some 1.9% were active in any assay of this set; here they are far more common. Unless noted, no stated cut-off is given here; in the data, active means inhibition above about 40%; inactive means the rest.

SMILES | ABHD5-PLIN5 inh | NadD inh | Rpn11 inh | Rin1 Abl inh | XiGFP reactiv | Rpn11 inh conf | MMP-2 inh | Thrombin FP
COc1ccc(-c2cccc(C3CC=CC4C3C(=O)N(Cc3ccccc3)C4c3ccc(OC)c(Cl)c3)c2)cc1 (stereo not drawn) | -0.6 | 18.8 | 10.3 | 0.3 | 0.0 | . | . | .
COc1ccccc1N1C(=O)S/C(=C\c2ccc(C)s2)C1=O | -2.9 | -10.6 | 96.4* | -0.8 | 0.4 | 56.8* | -28.2 | 21.8
C/C=C/c1cnc2c(c1)C(=O)N([C@H](C)CO)C[C@H](C)[C@H](CN(C)C(=O)C1CCC1)O2 | . | . | . | . | -1.3 | . | . | .
O=[N+]([O-])c1ccc(C=NNc2ccccc2)cc1 | 8.0 | -0.3 | 55.4* | -0.6 | 0.1 | 35.8 | -21.2 | 24.7
CCOc1cc(/C=C2\SC(=S)N(C(C(=O)O)c3ccccc3)C2=O)ccc1O (stereo not drawn) | 2.2 | 7.3 | 112.2* | 1.2 | . | 62.8* | 13.4 | 72.3*
CCCN1C[C@H](C)[C@H](OC)CN(C)C(=O)c2ccc(NC(=O)CC)cc2OC[C@H]1C | . | . | . | . | 0.0 | . | . | .
Cc1noc(C)c1NC(=O)Nc1ccc2c(c1)C(=O)N([C@@H](C)CO)C[C@@H](C)[C@H](CN(C)CC1CC1)OCCCC[C@H](C)O2 | . | . | . | . | 0.0 | . | . | .
COC1=C/C(=C/c2c(N)n3nc(CC(=O)N4CCCC4)sc3nc2=O)C=CC1=O | -3.3 | 2.0 | 70.1* | 2.4 | 0.0 | 27.6 | -14.8 | 36.3
Cc1cccc(N=C2NC(=O)/C(=C/C=C/c3ccco3)S2)c1C | 11.8 | 71.8* | 64.9* | 4.8 | 0.1 | 7.5 | 46.6* | 10.4
Cc1cccc2cc(C#N)c(N3CCN(C)CC3)nc12 | -5.3 | -1.5 | -4.5 | -5.4 | . | . | . | .
CN(C)/N=C/C=C1\CC/C(=C\c2ccc(Br)cc2)C1=O | 9.0 | -6.7 | 32.3 | 1.8 | . | . | . | .
Cc1ccc(-c2cc3c(N=O)c4ccccc4c-3n[nH]2)cc1 | -2.0 | 5.7 | 69.2* | -2.0 | 0.1 | 19.6 | 4.2 | -14.6
CCn1nc(NC(=O)c2ccccn2)c2cc3cccc(C)c3nc21 | -1.9 | 1.1 | 68.1* | 3.9 | . | 4.2 | -25.5 | 14.9
COCCNC(=O)c1c(NC(=O)c2nc(SC)ncc2Cl)sc2c1CCCC2 | -1.9 | -3.5 | 81.1* | -0.5 | . | 45.2* | -47.5 | 33.9
Cc1ccsc1/C=C/c1ccc2ccccc2n1 | -1.0 | 6.4 | 48.2* | -2.3 | . | 52.6* | -21.3 | 21.3
Cn1c(=O)oc2cc(S(=O)(=O)NCC3CCCO3)ccc21 (stereo not drawn) | 0.5 | 0.3 | 76.0* | -6.4 | . | 21.8 | -3.7 | 19.7
CCCNC(=O)N1CC2(C1)[C@H](c1ccccc1)[C@@H](CO)N2Cc1ccccn1 | . | . | . | . | 0.0 | . | . | .
O=c1[nH]c2cc3c(cc2cc1CN(Cc1cccnc1)Cc1nnnn1Cc1ccco1)OCCO3 | -23.6 | 19.9 | 11.6 | 4.2 | . | . | . | .
C[C@H]1CN([C@@H](C)CO)C(=O)c2ccccc2-c2ccccc2CO[C@@H]1CN(C)S(=O)(=O)c1cccc(F)c1 | . | . | . | . | -1.1 | . | . | .
COC(=O)c1ccc(Oc2nc(C(N)=O)cc(-c3ccccc3)n2)cc1 | -4.8 | -2.9 | 68.0* | -0.2 | . | 34.8 | 1.2 | -6.3
CCOc1ccc2ccccc2c1C1NC(=O)NC(C)=C1C(=O)OCCOC (stereo not drawn) | -1.1 | 1.1 | -2.0 | 1.7 | 0.1 | . | . | .
O=C(N/N=C/c1cc([N+](=O)[O-])ccc1O)c1cc(-c2ccccc2)nc2ccccc12 | 1.8 | 31.1* | 42.0* | -1.6 | 0.8 | 42.6* | 23.9 | -7.3
O=C(Nc1ccccc1)c1cccc2c(-c3cccnc3)coc12 | -1.8 | -4.6 | -6.8 | -1.6 | 0.1 | . | . | .
Cc1ccc(N=Nc2c(O)[nH]c(=O)[nH]c2=O)cc1S(=O)(=O)Nc1ccc(Br)cc1 | -7.1 | 18.4 | 49.5* | 0.3 | 0.0 | 107.7* | -10.7 | 71.6*
O=C(CCOc1ccccc1)NCC(c1ccco1)N1CCCCC1 (stereo not drawn) | -10.3 | 3.8 | 82.8* | 2.8 | . | -8.5 | -55.3 | -4.2
SMILES | ABHD5-PLIN5 inh | NadD inh | Rpn11 inh | Rin1 Abl inh | XiGFP reactiv | Rpn11 inh conf | MMP-2 inh | Thrombin FP
C[C@@H](NC(=O)C[C@H]1CC[C@H]2[C@@H](COC[C@H](O)CN2Cc2cc(F)ccc2F)O1)c1ccccc1 | . | . | . | . | 0.1 | . | . | .
CCC(=O)N(Cc1ccco1)c1nc(C(=O)Nc2ccc(Cl)cc2)c(C)s1 | 11.3 | 6.5 | 44.2* | -1.9 | -0.1 | 9.5 | 26.0 | 2.1
CN1CCN(S(=O)(=O)c2ccc3c(c2)oc(=O)n3C)CC1 | -2.0 | -0.2 | 60.6* | 0.2 | 0.0 | 18.2 | -33.4 | 11.1
Cc1onc(-c2ccccc2)c1C(=O)Nc1nc2c(s1)C(=O)CC(C)(C)C2 | -7.1 | -3.5 | 116.8* | -3.3 | . | 1.6 | -2.4 | -15.7
CCCc1cc(=O)oc2cc(OCC(=O)Nc3ccc(S(N)(=O)=O)cc3)ccc12 | 5.7 | 6.8 | + | -1.2 | 0.0 | 6.0 | 67.1* | -9.5
Cc1ccccc1C(=O)/C=C1/SCC(=O)N1C | -5.5 | -2.3 | 70.6* | -0.8 | 0.0 | 48.7* | 0.1 | 35.5
Cc1ccc(CNC(=O)c2ccc(N3CCC4(CC3)CC(c3cccc(Br)c3)=NO4)c(NC(=O)c3ccc(Br)cc3)c2)cc1 | -0.3 | 28.5 | 36.2 | -0.4 | 0.0 | . | . | .
CC(C)CC#Cc1cnc2c(c1)C(=O)N([C@H](C)CO)C[C@H](C)[C@H](CN(C)S(=O)(=O)c1cn(C)cn1)O2 | . | . | . | . | -0.7 | . | . | .
CC(C)NC(=S)N/N=C/c1sc(N2CCCCC2)nc1-c1cccs1 | -18.5 | 12.6 | 53.2* | -3.4 | 0.2 | 46.4* | 33.5 | 7.9
CCN(CC)S(=O)(=O)c1ccc(NC(=O)c2ccc(Sc3nncn3C)c([N+](=O)[O-])c2)cc1 | 10.3 | 14.8 | -3.1 | -4.7 | 0.0 | . | . | .
Cc1ccc(S(=O)(=O)N(C)C[C@H]2Oc3ccc(NC(=O)Nc4c(C)noc4C)cc3C(=O)N([C@H](C)CO)C[C@@H]2C)cc1 | . | . | . | . | 0.5 | . | . | .
O=C(O)c1ccc(NC(=S)NC(=O)c2ccc(-c3ccc(Br)cc3)o2)cc1 | -7.4 | 10.9 | 144.9* | -2.5 | -0.1 | 74.5* | 22.9 | 26.1
